Reference: ChEMBL document CHEMBL1131250 (J Med Chem, 1998)

Assays:
[1] = target: 5-hydroxytryptamine receptor 1B (Gorilla gorilla, UniProt Q9N2B7); experiment: The compound was tested for CNS binding affinity towards 5-hydroxytryptamine 1B receptor from cloned gorilla membranes expressed in cultured HEK 293 cells; assay type: cell-based, HEK293
[2] = target: T1, D(4) dopamine receptor (Homo sapiens, UniProt P21917); experiment: The compound was tested for CNS binding affinity towards Dopamine receptor D4 from cloned Human membranes; Inactive
T1 sequence (P21917 whole entry): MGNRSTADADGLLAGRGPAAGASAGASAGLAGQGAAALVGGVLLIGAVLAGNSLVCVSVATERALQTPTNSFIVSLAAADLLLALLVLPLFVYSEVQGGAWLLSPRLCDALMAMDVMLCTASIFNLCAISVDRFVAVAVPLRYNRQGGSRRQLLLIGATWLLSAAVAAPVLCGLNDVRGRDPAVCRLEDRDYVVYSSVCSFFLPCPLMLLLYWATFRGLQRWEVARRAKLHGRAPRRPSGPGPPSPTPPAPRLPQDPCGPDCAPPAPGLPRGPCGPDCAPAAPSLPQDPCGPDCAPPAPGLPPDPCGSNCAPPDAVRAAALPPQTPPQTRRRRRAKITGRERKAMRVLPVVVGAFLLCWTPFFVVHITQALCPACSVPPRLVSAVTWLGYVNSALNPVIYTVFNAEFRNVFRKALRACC

[3] = target: T2, D(2) dopamine receptor (Homo sapiens, UniProt P14416); experiment: The compound was tested for CNS binding affinity towards Dopamine receptor D2 from cloned Human membranes.
T2 sequence (P14416 whole entry): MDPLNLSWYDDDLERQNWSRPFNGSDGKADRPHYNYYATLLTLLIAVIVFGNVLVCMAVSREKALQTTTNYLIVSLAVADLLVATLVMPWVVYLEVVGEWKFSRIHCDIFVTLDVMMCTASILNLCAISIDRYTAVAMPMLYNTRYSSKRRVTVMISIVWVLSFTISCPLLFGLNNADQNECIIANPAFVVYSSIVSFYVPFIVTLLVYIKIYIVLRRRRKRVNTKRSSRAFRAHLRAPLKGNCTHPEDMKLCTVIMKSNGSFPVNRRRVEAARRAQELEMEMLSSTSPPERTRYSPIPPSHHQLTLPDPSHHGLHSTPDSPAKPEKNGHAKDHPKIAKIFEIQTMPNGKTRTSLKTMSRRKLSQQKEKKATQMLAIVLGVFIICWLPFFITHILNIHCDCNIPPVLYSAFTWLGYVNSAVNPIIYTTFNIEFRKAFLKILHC
Method in brief: (§1)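 Radioligand binding on membranes from cloned human receptors (5-HT1A, 5-HT2A, D2, D4). Ki values reported.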

[4] = target: T3, 5-hydroxytryptamine receptor 2A (Homo sapiens, UniProt P28223); experiment: The compound was tested for CNS binding affinity towards 5-hydroxytryptamine 2A receptor from cloned Human membranes.; method in brief: as §1
T3 sequence (P28223 whole entry): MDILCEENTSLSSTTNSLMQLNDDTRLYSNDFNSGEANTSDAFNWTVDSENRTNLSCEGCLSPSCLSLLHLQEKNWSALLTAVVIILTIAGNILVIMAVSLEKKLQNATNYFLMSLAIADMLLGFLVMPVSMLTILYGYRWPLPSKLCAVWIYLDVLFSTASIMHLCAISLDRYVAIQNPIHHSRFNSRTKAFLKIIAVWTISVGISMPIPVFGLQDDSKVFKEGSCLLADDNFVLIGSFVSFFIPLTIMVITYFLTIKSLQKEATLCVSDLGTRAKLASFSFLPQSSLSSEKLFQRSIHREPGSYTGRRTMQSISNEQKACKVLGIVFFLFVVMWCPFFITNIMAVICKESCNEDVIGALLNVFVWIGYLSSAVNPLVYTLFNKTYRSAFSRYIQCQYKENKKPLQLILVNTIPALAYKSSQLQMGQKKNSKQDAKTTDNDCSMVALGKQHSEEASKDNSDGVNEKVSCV

[5] = target: T4, 5-hydroxytryptamine receptor 1A (Homo sapiens, UniProt P08908); experiment: The compound was tested for CNS binding affinity towards 5-hydroxytryptamine 1A receptor from cloned Human membranes.; method in brief: as §1
T4 sequence (P08908 whole entry): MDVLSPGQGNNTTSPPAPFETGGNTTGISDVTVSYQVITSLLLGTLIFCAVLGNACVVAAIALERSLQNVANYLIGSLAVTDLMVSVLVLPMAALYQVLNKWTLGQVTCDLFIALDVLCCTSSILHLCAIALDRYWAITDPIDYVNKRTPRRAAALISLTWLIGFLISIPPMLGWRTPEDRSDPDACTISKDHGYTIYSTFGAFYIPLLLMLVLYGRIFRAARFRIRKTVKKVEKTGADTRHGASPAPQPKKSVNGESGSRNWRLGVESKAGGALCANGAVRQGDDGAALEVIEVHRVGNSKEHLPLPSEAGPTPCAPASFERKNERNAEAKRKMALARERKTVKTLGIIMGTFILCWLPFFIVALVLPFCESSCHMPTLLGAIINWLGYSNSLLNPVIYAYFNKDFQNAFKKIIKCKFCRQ

[6] = test system: Cavia porcellus; experiment: The compound (50umol/kg, sc) was tested for hypothermic response for 30 mins in Guinea pig; assay type: functional
Method in brief: (§2)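 Guinea pigs dosed subcutaneously. Body temperature change read at 30 and 60 min after dosing. Response given as the difference in °C from vehicle-treated controls, as mean ± SEM, n = 4-5 per group. Significance tested against vehicle.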

[7] = test system: Cavia porcellus; experiment: The compound (25umol/kg, sc) was tested for hypothermic response for 30 mins in Guinea pig; assay type: functional; method in brief: as §2
[8] = test system: Cavia porcellus; experiment: The compound (25umol/kg, sc) was tested for hypothermic response for 60 mins and in Guinea pig; assay type: functional; method in brief: as §2
[9] = test system: Cavia porcellus; experiment: The compound (100umol/kg, sc) was tested for hypothermic response for 60 mins and in Guinea pig; assay type: functional; method in brief: as §2
[10] = target: T3, 5-hydroxytryptamine receptor 2A; experiment: The compound was tested for CNS binding affinity towards 5-hydroxytryptamine 2A receptor from cloned Human membranes
[11] = target: T1, D(4) dopamine receptor; experiment: The compound was tested for CNS binding affinity towards Dopamine receptor D4 from cloned Human membranes.; method in brief: as §1
[12] = test system: Cavia porcellus; experiment: The compound (100umol/kg, sc) was tested for hypothermic response for 30 mins in Guinea pig; assay type: functional; method in brief: as §2
[13] = test system: Cavia porcellus; experiment: The compound (50umol/kg, sc) was tested for hypothermic response for 60 mins and in Guinea pig; assay type: functional; method in brief: as §2
[14] = test system: Cavia porcellus; experiment: The compound (25umol/kg, sc) was tested for hypothermic response for 60 mins in Guinea pig; assay type: functional
Method in brief: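 Guinea pigs received compound subcutaneously (doses 25–100 μmol/kg across groups), and body temperature change was read at 30 and 60 min after dosing. The hypothermic response is the difference in °C from vehicle-treated controls, reported as mean ± SEM (n = 4–5), with significance tested against vehicle.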

[15] = target: T2, D(2) dopamine receptor; experiment: The compound was tested for CNS binding affinity towards Dopamine receptor D2 from cloned Human membranes; method in brief: as §1
[16] = target: T1, D(4) dopamine receptor; experiment: The compound was tested for CNS binding affinity towards Dopamine receptor D4 from cloned Human membranes; method in brief: as §1
[17] = target: T4, 5-hydroxytryptamine receptor 1A; experiment: The compound was tested for CNS binding affinity towards 5-hydroxytryptamine 1A receptor from cloned Human membranes; method in brief: as §1

5-hydroxytryptamine receptor 1B, sequence (Q9N2B7 whole entry): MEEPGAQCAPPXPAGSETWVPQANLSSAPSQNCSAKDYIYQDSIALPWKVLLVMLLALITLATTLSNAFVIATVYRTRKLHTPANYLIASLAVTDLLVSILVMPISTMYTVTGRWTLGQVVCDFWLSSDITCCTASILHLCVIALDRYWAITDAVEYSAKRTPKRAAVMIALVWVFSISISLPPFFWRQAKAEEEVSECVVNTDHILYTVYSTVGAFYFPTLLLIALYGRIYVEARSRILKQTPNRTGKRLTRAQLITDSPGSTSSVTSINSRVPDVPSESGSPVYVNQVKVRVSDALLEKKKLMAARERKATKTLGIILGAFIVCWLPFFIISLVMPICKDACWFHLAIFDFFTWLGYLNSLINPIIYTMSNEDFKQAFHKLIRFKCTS

## CNC(=O)c1ccc2c(c1)CCO[C@@H]2CCN1CCN(c2ccc(OC)cc2)CC1
[1]
  Ki: 150000 nM
[2]
  Ki: Not Active
[3]
  Ki: 158 nM
[4]
  Ki: 586 nM
[5]
  Ki: > 3360 nM

## CNC(=O)c1ccc2c(c1)CCO[C@H]2CCN1CCN(c2ccc(OC)cc2)CC1
[1]
  Ki: 5780 nM
[6]
  Hypothermic effect: -1.84 °C
[7]
  Hypothermic effect: -0.8 °C
[8]
  Hypothermic effect: -0.54 °C
[9]
  Hypothermic effect: -1.52 °C
[3]
  Ki: 241 nM
[10]
  Ki: 168 nM
[11]
  Ki: > 3700 nM
[12]
  Hypothermic effect: -1.38 °C
[13]
  Hypothermic effect: -2.34 °C
[5]
  Ki: 1090 nM

## COc1ccc(N2CCN(CCC3OCCc4ccccc43)CC2)cc1 (configuration not stated)
[1]
  Ki: 7240 nM
[3]
  Ki: 1430 nM
[10]
  Ki: 76 nM
[11]
  Ki: 2.4 nM
[5]
  Ki: 899 nM

## COc1ccc(N2CCN(CC[C@@H]3OCCc4cc(C(N)=O)ccc43)CC2)cc1
[1]
  Ki: 3020 nM
[6]
  Hypothermic effect: -1.42 °C
[2]
  Ki: Not Active
[3]
  Ki: 325 nM
[13]
  Hypothermic effect: -1.14 °C
[5]
  Ki: 967 nM

## CNS(=O)(=O)Cc1ccc2[nH]cc(CCN(C)C)c2c1
[2]
  Ki: Not Active
[3]
  Ki: > 218 nM
[14]
  Hypothermic effect: -0.14

## COc1ccc(N2CCN(CC[C@H]3OCCc4cc(C(N)=O)ccc43)CC2)cc1
[1]
  Ki: 26000 nM
[3]
  Ki: 386 nM
[5]
  Ki: > 3360 nM

## COc1ccc(N2CCN(CCC3OCCc4cc(C(N)=O)ccc43)CC2)cc1 (configuration not stated)
[1]
  Ki: 5860 nM
[15]
  Ki: 348 nM
[16]
  Ki: 1050 nM
[17]
  Ki: 2460 nM
